The source made the active and inactive calls.
Assays:
[1] = system: GLI56; assay: Cytotoxicity against human GLI56 cells assessed as reduction in cell viability up to 10 uM by Cell-Titer Glo assay; type: functional, cell-based
In short: (§1)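 Viability read by CellTiter-Glo: reagent added 1:1 to the well medium, plates kept in foil and shaken 2 min at room temperature, paused 2 min, then shaken 2 min more, and luminescence measured. Compounds were tested at concentrations up to 10 μM. Sphaeropsidin A served as positive control and a DMSO blank as negative control.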

[2] = system: Candida albicans; assay: Antimicrobial activity against Candida albicans at 100 ug/disc by standard disc dassay; type: functional
[3] = system: D453 (Homo sapiens); assay: Cytotoxicity against human D453 cells assessed as reduction in cell viability up to 10 uM by Cell-Titer Glo assay
[4] = system: Staphylococcus aureus; assay: Antimicrobial activity against Staphylococcus aureus at 100 ug/disc by standard disc dassay; type: functional
[5] = system: MDA-MB-231; assay: Cytotoxicity against human MDA-MB-231 cells assessed as reduction in cell viability up to 10 uM by Cell-Titer Glo assay; type: functional, cell-based; in short: as §1
[6] = system: Cryptococcus neoformans; assay: Antimicrobial activity against Cryptococcus neoformans at 100 ug/disc by standard disc dassay; type: functional
[7] = system: Escherichia coli; assay: Antimicrobial activity against Escherichia coli at 100 ug/disc by standard disc dassay; type: functional
[8] = system: Bacillus subtilis; assay: Antimicrobial activity against Bacillus subtilis at 100 ug/disc by standard disc dassay; type: functional

Measured: Activity

COC(=O)c1cc(OC)cc(O)c1C(=O)c1cc(C(C)=O)c(O)c(C(=O)c2c(O)cc(OC)cc2C(=O)OC)c1
inactive: all assays above

COC(=O)c1cc(OC)cc(O)c1C1=C2CC3(COc4cc(OC)cc(C(=O)OC)c4C3=O)C(=O)C(C(C)=O)=C2C=C(C)O1 (centres undefined)
inactive: all assays above

COC(=O)c1cc(OC)cc(O)c1C(=O)c1cc(C(C)=O)c2oc3cc(OC)cc(C(=O)OC)c3c(=O)c2c1
inactive: all assays above

Reference: ChEMBL document CHEMBL4033608, “Benzophenone and Fimetarone Derivatives from the Coprophilous Fungus Delitschia confertaspora” (J Nat Prod, 2017)
